According to ChEMBL document CHEMBL3102752, “Identification of novel drug scaffolds for inhibition of SARS-CoV 3-Chymotrypsin-like protease using virtual and high-throughput screenings” (Bioorg Med Chem, 2014):
Where a name gives a salt, the structure may show the parent alone. Calls of active or inactive are those of the source. No cut-off for these calls is given here.

How the values were obtained:
[1] = target: Replicase polyprotein 1ab (Severe acute respiratory syndrome-related coronavirus) (UniProt P0C6X7); experiment: Inhibition of SARS coronavirus 3C-like protease using 5-FAM-TSATLQSGFRK(QXL520)-NH2 as substrate at 100 uM preincubated for 5 mins followed by substrate addition measured after 6 mins by FRET assay in presence of GSH relative to control
[2] = target: Replicase polyprotein 1ab (Severe acute respiratory syndrome-related coronavirus) (UniProt P0C6X7); experiment: Inhibition of SARS coronavirus 3C-like protease using 5-FAM-TSATLQSGFRK(QXL520)-NH2 as substrate at 100 uM preincubated for 5 mins followed by substrate addition measured after 6 mins by FRET assay relative to control
[3] = Inhibition of SARS coronavirus PL-protease; set-up: species or system Severe acute respiratory syndrome-related coronavirus
[4] = target: Replicase polyprotein 1ab (Severe acute respiratory syndrome-related coronavirus) (UniProt P0C6X7); experiment: Binding affinity to SARS coronavirus 3C-like protease using 5-FAM-TSATLQSGFRK(QXL520)-NH2 as substrate up to 200 uM by SPR analysis
How it was run: (§1)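 Untagged native 3CLpro amine-coupled to CM5 chip (in 10 mM sodium acetate pH 5.0). Ethanolamine-blocked channel as reference. Running buffer HBS-P pH 7.4, 20 °C.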

[5] = target: T1, Replicase polyprotein 1ab (Severe acute respiratory syndrome-related coronavirus, UniProt P0C6X7); experiment: Inhibition of SARS coronavirus 3C-like protease using 5-FAM-TSATLQSGFRK(QXL520)-NH2 as substrate preincubated for 5 mins followed by substrate addition measured after 6 mins by FRET assay in presence of GSH
How it was run: (§2)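 Enzyme preincubated 5 min with compound (0–200 μM, 2-fold series), then 15 μM FAM/QXL substrate added. Continuous fluorescence read for 6 min, in triplicate. IC50 from Hill fit over two to four independent assays.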

[6] = target: T1, Replicase polyprotein 1ab; experiment: Inhibition of SARS coronavirus 3C-like protease using 5-FAM-TSATLQSGFRK(QXL520)-NH2 as substrate preincubated for 5 mins followed by substrate addition measured after 6 mins by FRET assay; how it was run: as §2
[7] = target: T1, Replicase polyprotein 1ab; experiment: Competitive inhibition of SARS coronavirus 3C-like protease using 5-FAM-TSATLQSGFRK(QXL520)-NH2 as substrate by Dixon plot analysis
How it was run: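 Best-fit inhibition model chosen by fitting competitive, non-competitive, uncompetitive or mixed equations to give Ki. Dixon plot; three independent assays.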

[8] = target: Replicase polyprotein 1ab (Severe acute respiratory syndrome-related coronavirus) (UniProt P0C6X7); experiment: Reversible inhibition of SARS coronavirus 3C-like protease using 5-FAM-TSATLQSGFRK(QXL520)-NH2 as substrate assessed as recovery rate at 20 x IC50 preincubated for 1 hr followed by compound washout by FRET assay in presence of GSH; set-up: scale not given: the % may be the effect or the level left
How it was run: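 No-compound enzyme served as control. Samples desalted to remove compound; activity measured before and after buffer exchange by the IC50 assay.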

[9] = target: Ubiquitin carboxyl-terminal hydrolase isozyme L1 (Homo sapiens) (UniProt P09936); experiment: Inhibition of human UCH-L1
Ubiquitin carboxyl-terminal hydrolase isozyme L1 (Homo sapiens), sequence (P09936 whole entry, looked up): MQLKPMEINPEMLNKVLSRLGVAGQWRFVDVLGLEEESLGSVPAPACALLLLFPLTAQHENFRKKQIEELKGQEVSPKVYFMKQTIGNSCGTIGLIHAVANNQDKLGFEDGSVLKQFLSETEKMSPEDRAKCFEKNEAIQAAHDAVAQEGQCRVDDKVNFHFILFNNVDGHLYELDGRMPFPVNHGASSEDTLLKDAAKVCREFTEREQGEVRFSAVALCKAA
How it was run: (§3)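 IC50 determined in triplicate with 32 positive and 32 negative controls per plate. Data fitted to a three-parameter Hill equation.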

Hepacivirus hominis = experiment: Inhibition of Hepatitis C virus NS3/4A protease; how it was run: as §3
[10] = target: T2, Dihydroorotase (Bacillus anthracis) (UniProt Q81WF0); experiment: Inhibition of Bacillus anthracis dihydroorotase; how it was run: as §3
T2 sequence (whole entry): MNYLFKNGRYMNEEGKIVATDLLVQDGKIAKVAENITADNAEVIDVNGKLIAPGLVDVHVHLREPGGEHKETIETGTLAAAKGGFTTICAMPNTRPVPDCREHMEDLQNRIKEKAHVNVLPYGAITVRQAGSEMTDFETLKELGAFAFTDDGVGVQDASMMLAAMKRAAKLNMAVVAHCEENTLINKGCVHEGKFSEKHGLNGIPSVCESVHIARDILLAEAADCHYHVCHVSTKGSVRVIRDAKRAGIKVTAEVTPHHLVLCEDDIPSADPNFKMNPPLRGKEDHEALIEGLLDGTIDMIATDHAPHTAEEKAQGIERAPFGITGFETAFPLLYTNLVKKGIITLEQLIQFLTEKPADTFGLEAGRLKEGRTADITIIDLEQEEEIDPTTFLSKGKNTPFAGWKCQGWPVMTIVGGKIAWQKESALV

Streptococcus pneumoniae = experiment: Inhibition of Streptococcus pneumoniae PurC; how it was run: as §3
[11] = target: T1, Replicase polyprotein 1ab; experiment: Inhibition of SARS coronavirus 3C-like protease using 5-FAM-TSATLQSGFRK(QXL520)-NH2 as substrate
[12] = target: Replicase polyprotein 1ab (Severe acute respiratory syndrome-related coronavirus) (UniProt P0C6X7); experiment: Binding affinity to SARS coronavirus 3C-like protease using 5-FAM-TSATLQSGFRK(QXL520)-NH2 as substrate by SPR analysis
[13] = target: Replicase polyprotein 1ab (Severe acute respiratory syndrome-related coronavirus) (UniProt P0C6X7); experiment: Binding affinity to SARS coronavirus 3C-like protease using 5-FAM-TSATLQSGFRK(QXL520)-NH2 as substrate up to 90 uM by SPR analysis; how it was run: as §1

Compound: COc1ccccc1CNC(=O)[C@H](C)NS(=O)(=O)c1ccccc1
- inhibition [1]: inactive
- inhibition [2]: inactive

Compound: C(=C\c1ccccc1)/C[N+]1(C/C=C/c2ccccc2)CCN(C(c2ccccc2)c2ccccc2)CC1
- IC50 [3]: > 200 µM
- Activity [4]: Active
- IC50 [5]: 28.3 µM
- IC50 [6]: 29.8 µM

Compound: Nc1ccc(F)c(S(=O)(=O)Nc2cccc(C(F)(F)F)c2)c1
- inhibition [1]: inactive
- inhibition [2]: inactive
- IC50 [5]: > 200 µM
- IC50 [6]: 29.8 µM

Compound: Cn1cnc2cc(NC(=O)c3ccc(Cl)cc3)ccc21
- IC50 [3]: > 200 µM
- Ki [7]: 27.5 µM
- Activity [8]: > 50%
- IC50 [5]: 30.9 µM
- IC50 [6]: 27.6 µM
- inhibition [9]: inactive
- inhibition (Hepacivirus hominis): inactive
- inhibition [10]: inactive
- inhibition (Streptococcus pneumoniae): inactive
- IC50 [11]: 18.2 µM

Compound: CN(CC(=O)NC1CCCC1)S(=O)(=O)c1cccc(Cl)c1
- IC50 [5]: > 200 µM
- IC50 [6]: 0.94 µM

Compound: CCCCC(CC)CNC(=N)NC(=N)NCCCCCCNC(=N)NC(=N)NCC(CC)CCCC (stereo not given) [ALEXIDINE DIHYDROCHLORIDE]
- IC50 [3]: > 200 µM
- Activity [12]: inactive
- IC50 [5]: 17.8 µM
- IC50 [6]: 24.5 µM
- IC50 [11]: 25.1 µM

Compound: COCCOCCn1c(CCCO)nc2ccccc21
- inhibition [1]: inactive
- inhibition [2]: inactive
- IC50 [5]: 186 µM
- IC50 [6]: 25.6 µM

Compound: COc1ccc(C(=O)Cn2c(NCCO)nc3ccccc32)cc1
- Activity [8]: 14.3%
- inhibition [1]: inactive
- inhibition [2]: inactive
- IC50 [5]: 40.9 µM
- IC50 [6]: 28.8 µM

Compound: S=C(NCc1cccnc1)SCc1cc(Cl)sc1Cl
- IC50 [3]: > 200 µM
- Activity [8]: > 50%
- IC50 [5]: 9.2 µM
- IC50 [6]: 0.16 µM

Compound: O=C(c1cncc(Br)c1)N1CCN(Cc2ccsc2)CC1
- IC50 [3]: 105 µM
- Activity [12]: inactive
- IC50 [5]: 24.5 µM
- IC50 [6]: 10.8 µM

Compound: COc1ccc(N(CC(=O)NCc2ccco2)S(C)(=O)=O)cc1
- Activity [13]: inactive
- inhibition [1]: inactive
- inhibition [2]: inactive
- IC50 [5]: 61.9 µM
- IC50 [6]: 16.1 µM

Compound: OCCCc1nc2ccccc2n1CCOc1ccccc1
- Activity [12]: inactive
- inhibition [1]: inactive
- inhibition [2]: inactive
- IC50 [5]: 74.5 µM
- IC50 [6]: > 200 µM

Compound: CCOc1ccc(S(=O)(=O)NCc2ccc3c(c2)OCO3)cc1C
- IC50 [3]: > 200 µM
- Activity [8]: > 50%
- inhibition [1]: inactive
- inhibition [2]: inactive
- IC50 [5]: 76.7 µM
- IC50 [6]: > 200 µM
